# Bioassay records (PubChem)
# NPY-Y2 antag: NPY-Y2 (human) receptor antagonism; P49146; NPY-Y2 expressing cells, antagonist mode; inhibition, % at 2.7 µM; 0.99% of 140,000 active; AID 793; in the data active = inhibition above about 17%;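 note: 0% = vehicle with agonist challenge and 100% = reference antagonist with challenge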
# WT yeast gro inh: growth inhibition of WT yeast, mitochondrial fusion screen. inhibition, % at 10 µM. AID 1362. mitochondrial fusion phenotypic screen, WT strain. 2.1% of 190,000 active; in the data active = inhibition above about 58%; tested in S. cerevisiae
# RAM inhibit: blocks the yeast RAM network | inhibition, % at 50 µM | AID 868 | 1.8% of 190,000 active | S. cerevisiae dse1pr::URA3 reporter, 5-FOA growth OD615, 2 d; analog-sensitive cbk1-as2 kinase mutant strain;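 active = inhibition above a set limit, 3 SD over mean compound inhibition, cut at about 8.4% in these data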;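 note: 0% = DMSO-only wells with no growth and 100% = 10 µM 1-NA-PP1 full growth; inhibition rescues growth on 5-FOA so higher OD means more RAM inhibition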
# NPY-Y1 antag: NPY-Y1 (human) receptor antagonism | 1% of 200,000 active | inhibition, % at 3.6 µM | HEK293-CNG Y1 cells, membrane potential fluorescence; NPY at EC95, then isoproterenol | AID 1040;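 active = inhibition above the campaign mean inhibition of all tested compounds plus 3 SD, cut at about 20% in these data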;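 note: 0% = DMSO wells given NPY plus isoproterenol and 100% = isoproterenol alone without NPY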
# Target sequence (P25929 whole entry, looked up): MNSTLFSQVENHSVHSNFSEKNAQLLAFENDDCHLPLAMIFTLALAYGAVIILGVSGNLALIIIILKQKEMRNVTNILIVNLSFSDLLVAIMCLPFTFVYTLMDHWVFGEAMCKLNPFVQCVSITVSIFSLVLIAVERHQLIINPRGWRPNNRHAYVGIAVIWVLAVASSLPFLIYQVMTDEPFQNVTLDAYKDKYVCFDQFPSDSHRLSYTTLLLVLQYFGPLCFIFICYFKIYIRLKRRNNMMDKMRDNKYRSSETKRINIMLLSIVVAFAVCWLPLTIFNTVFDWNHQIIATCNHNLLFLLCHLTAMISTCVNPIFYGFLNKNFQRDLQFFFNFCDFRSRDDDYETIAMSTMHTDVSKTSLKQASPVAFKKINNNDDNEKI
#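 System: HEK293 cells with Y1 receptor plus CNG channel / Probe or stimulus: NPY 25 nM then isoproterenol 1 µM plus Ro 20-1724 25 µM / Compound: one concentration, 3.6 µM, in 0.4% DMSO / Schedule: compound incubation 1 h at room temperature, readout 45 min post-stimulation / Measured by: membrane potential fluorescence / Read-out: % inhibition of NPY effect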
# NPY-Y1 PAM-ag: human NPY-Y1 potentiation or agonism, primary screen | P25929 | NPY-Y1 expressing cells, potentiator/agonist activation | activation, % at 3.6 µM | 0.37% of 220,000 active | AID 1304; in the data active = activation above about 33%, passing the limit was not always enough;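 note: cells stimulated with NPY at EC10 then isoproterenol at EC100; 0% = low agonist plus stimulus and 100% = saturating agonist plus stimulus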
# NPY-Y2 PAM-ag: human NPY-Y2 potentiation or agonism, primary screen. P49146. cells expressing NPY-Y2, potentiator/agonist read-out. activation, % at 3.6 µM. 0.45% of 220,000 active. AID 1359; in the data active = activation above about 27%;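 note: cells stimulated with NPY near EC25 plus isoproterenol at EC100; 0% = vehicle plus submaximal agonist and 100% = vehicle plus saturating agonist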
# * = called active by the depositor; . = no result given. Shown are actives, neighbours in structure and some others; about 4.9% of the full set was active somewhere.
SMILES,NPY-Y2 antag,WT yeast gro inh,RAM inhibit,NPY-Y1 antag,NPY-Y1 PAM-ag,NPY-Y2 PAM-ag
O=C(CC1C(=O)NCCN1Cc1ccc(Cl)c(F)c1)NCCc1cccnc1 (configuration not stated),.,.,.,.,25,-20
CCN(CC(=O)Nc1c(F)cccc1F)C(=O)Cc1ccccc1,.,-18,0,3,-2,4
CNCc1ccccc1OCC(=O)Nc1ccccc1OC,6,9,0,-1,105*,37*
O=[N+]([O-])c1ccc(/C=C/c2ccc3ccccc3n2)cc1,.,11,0,9,-3,3
CCOC(=O)c1ccc(NC(=S)NCCc2ccccc2)cc1,2,12,2,0,25,-2
CC(=O)Nc1ccc(Sc2ncnc3scc(-c4ccccc4)c23)cc1,3,79*,5,3,-7,6
COc1cccc(C(=O)NCc2ccc3c(c2)cc(C)n3C)c1,.,11,10*,-1,-2,-5
C/C(=C\C(=S)Nc1ccccc1)Nc1ccc2ccccc2c1,0,62*,1,-1,-17,-12
Cc1ccsc1/C=N\NC(=O)c1n[nH]c2c1CCC2,1,-17,2,4,6,-7
COC(=O)Nc1ccccc1C(=O)N1CCN(c2ccc(C)cc2)CC1,2,7,0,-4,-3,-2
CCn1c2ccccc2c2cc(/C=N/NC(=O)c3cccc(C)c3)ccc21,0,73*,4,6,-10,-30
Cc1ccc(C)c(-n2[nH]c3c4c(ccc3c2=O)C(=O)c2ccccc2C4=O)c1,0,67*,6,0,10,4
CC(=O)NCc1ccc(-c2nc3ccccc3s2)cc1,.,14,3,1,5,-2
Cc1ccc2sc(NNC(=O)C3COc4ccccc4O3)nc2c1C (configuration not stated),4,67*,5,9,-2,1
COc1ccc(N/C(=C/[N+](=O)[O-])SC)cc1,.,9,0,9,-16,-2
CCN(C(=O)COc1cc(=O)n(CC)c2ccccc12)c1cccc(Cl)c1,2,3,1,-6,8,-6
Cc1c(C(=O)OCCOc2ccc(Br)cc2)sc(=S)n1C,.,-7,11*,12,-43,-16
CC(C)CCn1c(O)c(N=Nc2ccccn2)c2ccccc21,8,68*,7,7,-32,5
O=C(Nc1ccc(N2CCCCC2)cc1)c1cncc(Br)c1,-1,-6,1,4,18,-7
CNc1c(N)n(Cc2ccccc2)c(=O)[nH]c1=O,-2,-10,1,3,1,-5
S=c1[nH]nc(COc2cccc(Cl)c2)n1Cc1ccccc1,.,73*,4,-1,14,9
CCCCC(CC)C(=O)Oc1ccc(O)c(C(C)(C)C)c1 (configuration not stated),.,91*,2,7,7,-3
CCOC(=O)C1CCN(S(=O)(=O)c2ccc(-c3nc4ccccc4s3)s2)CC1,3,-9,8.4*,4,3,-6
Clc1ccc(Cn2c(/C=C/c3ccco3)nc3ccccc32)cc1,5,76*,1,2,-3,2
CC(/C=N/n1c(C2CCCCC2)n[nH]c1=S)=C\c1ccccc1,6,89*,0,4,-8,-7
SMILES,NPY-Y2 antag,WT yeast gro inh,RAM inhibit,NPY-Y1 antag,NPY-Y1 PAM-ag,NPY-Y2 PAM-ag
COc1ccc(-c2cc(=O)oc3cc(OC(=O)C4CCCCC4)ccc23)cc1,3,31,11*,2,-18,0
CC1=Nc2ccccc2/C1=C\c1sc(Nc2ccc(C)cc2)nc1O,-1,61*,5,-1,-4,0
O=C(CN1CCc2ccccc2C1)Nc1ccccc1N1CCCCCC1,1,61*,-1,-1,-3,-8
Cc1ccc(CN2CCN(/N=C/c3cc([N+](=O)[O-])ccc3Cl)CC2)cc1,1,28,0,4,-1,0
Cc1cc(N/N=C\c2ccccc2)nc(-c2ccccc2O)n1,3,36,2,3,-22,3
COc1cccc(OCCn2cccc2/C=C2/C(=N)N3OC(C)=CC3=NC2=O)c1,.,21,11*,-1,-9,-8
Cc1ccc(NC(=S)NC(=O)c2ccc(F)cc2)cc1S(=O)(=O)Nc1cccc(Cl)c1,.,16,7,-5,0,-11
O=[N+]([O-])c1cccc(C2NCC(c3ccccc3Cl)c3c2[nH]c2ccccc32)c1 (configuration not stated),.,70*,0,-5,21,6
Cc1cc2c(cc(C(=O)N3CCC(C(=O)N4CCCC4)CC3)n2Cc2c(F)cccc2Cl)o1,21*,-11,-1,26*,-2,-13
COC(=O)Cc1ccc(NC(=S)NCCSc2ccc(C)cc2)cc1,.,68*,3,5,-9,-7
COc1ccc(S(=O)(=O)N(CCC(=O)O)Cc2ccccc2)cc1,.,-13,1,-3,1,-3
CCCCCCCCCCC(=O)NNC(=O)c1c(O)c2ccccc2n(CC)c1=O,.,-9,8.8*,0,-13,0
Cc1cc(C)cc(NC(=O)COC(=O)CCCNC(=O)c2ccc(Cl)cc2)c1,8,-4,3,10,-17,-9
Cc1cc(NC(=O)CN2CCCCC2)n(-c2ccccc2)n1,.,.,.,.,-1,-15
COc1ccc(CNC(=O)[C@H](C)[C@@H]2C[C@@]2(C)[C@@H](NC(=O)OCc2ccccc2)c2ccccc2)cc1OC,1,69*,5,10,-7,-7
CCOC(=O)Cc1c(C)c2c(C)[nH]nc2oc1=O,1,3,0,6,-7,-4
O=C1NC(=S)S/C1=C\c1ccc(SCc2ccco2)o1,2,69*,4,6,13,0
Cc1ccc(CNc2nc(-c3cccs3)nc3ccccc23)cc1,3,76*,2,2,-42,1
CSc1nc(-c2ccco2)nn1S(=O)(=O)c1ccc(C)cc1,1,1,0,8,-20,3
CC(=O)c1ccc(NC(=O)CC(NCCC2=CCCCC2)C(=O)O)cc1 (configuration not stated),3,19,1,2,6,-4
COc1cc2c3nnc(-c4ccc(F)cc4)c-3cn(Cc3ccccc3F)c2cc1OC,.,-54,4,4,0,10
Cc1cccc(-n2c(-c3csc4ccccc34)n[nH]c2=S)c1,5,64*,0,0,10,22
COc1ccc2[nH]cc(CC(=O)O)c2c1,1,-21,-1,2,-6,1
